Laboratory results from PMC5099097 (Antiviral research, 2016).

Experiments:
HCMV T3252 (UL97 mutant) = experiment: SEAP assay, recombinant GCV-resistant HCMV T3252 on MRC-5 cells; type: cell-based, human cytomegalovirus; details: Supplemental Table 1 (values not available)
HCMV T3429 (UL54 mutant) = experiment: SEAP assay, recombinant GCV-resistant HCMV T3429 on MRC-5 cells; type: cell-based, human cytomegalovirus; details: Supplemental Table 1 (values not available)
HCMV TB40E [1] = experiment: GCV and p5RD alone and combined, TB40E-Luc on MRC-5 cells; type: cell-based, human cytomegalovirus; details: 3 μM GCV alone
[2] = design: species or system BALB/c mice; details: mouse, in vivo, iv
MCMV = details: relative to p5; ref Dogra et al., 2015; Martin et al., 2013; Wall et al., 2011; cited from earlier work
HCMV TB40E [3] = experiment: Luciferase assay: peptide reduction of HCMV TB40E-Luc infection of MRC-5 cells; type: cell-based, human cytomegalovirus; details: peptide concentration >200 μM
HCMV TB40E [4] = experiment: Luciferase assay: TB40E-Luc infection of MRC-5, HFF, ARPE-19 and HAEC cells; type: cell-based, human cytomegalovirus; details: 200 μM peptide added 30 min prior to infection, ARPE-19, HAEC
Method in brief: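 At 80–85% confluency, cells (MRC-5, HFF, ARPE-19 or HAEC) got 200 μM peptide in 10% FBS/PBS, or vehicle alone, 30 min before HCMV TB40E (luciferase, UL18 promoter) at ~35–50 pfu (~2500–3000 RLU). Inoculum was removed after 60 min at 37 °C. Cells were lysed after 3 days and luminescence read. Uninfected background was subtracted and values normalized to infected untreated cells. Three experiments, three replicates each.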

For `Nc1nc(O)c2ncn(COC(CO)CO)c2n1` [GCV, ganciclovir], the “susceptibility of T3252 to GCV” value (HCMV T3252 (UL97 mutant)) was “resistant to high concentrations”, the “susceptibility of T3429 to GCV” value (HCMV T3429 (UL54 mutant)) was “resistant to high concentrations” and the “reduction in HCMV infection” value (HCMV TB40E [1]) was ~ 95%.

In the case of GGGYSRAQRAQARQARQAQRARGARQ [p5R], the “time by which the majority of the peptide was excreted or degraded” value [2] is given as no more than 4 h, the “time retained at high levels in the spleen, liver and kidneys post injection” value [2] is given as “rapidly dehalogenated and/or excreted” and the “blocks MCMV infection more efficiently than p5 (fold)” value (MCMV) is given as 2 x. The “reduction of HCMV infection” value (HCMV TB40E [3]) was no less than 90% and the “reduction of HCMV infection in all cell types” value (HCMV TB40E [4]) was greater than 80%.
